≈ marks a conversion by molar mass, not a printed value.
Experiments:
[1] = test system: Streptococcus pneumoniae; assay: Antibacterial activity against Streptococcus pneumoniae 1629 by broth microdilution method; type: functional
How it was run: (§1)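 Broth microdilution following NCCLS document M7-A4. Serial two-fold dilutions from 0.06 to 64 mcg/ml were tested. The MIC was the lowest concentration preventing visible growth, with the endpoint read with the aid of a mirror reader.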

[2] = Inhibition of Haemophilus influenzae PDF assessed as formate release from fMAS peptide substrate after 20 mins by formate dehydrogenase coupled assay
How it was run: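 Coupled assay in which formate released from the fMAS peptide is oxidized by formate dehydrogenase, reducing NAD to NADH, read as the rise in absorbance at 340. Reactions were started by adding PDF and velocities measured for 20 min at 25 °C. Values are the mean of at least 2 runs.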

[3] = biological target: T1, Peptide deformylase (Streptococcus pneumoniae serotype 4 (strain ATCC BAA-334 / TIGR4), UniProt Q9F2F0); assay: Inhibition of Streptococcus pneumoniae PDF assessed as formate release from fMAS peptide substrate after 20 mins by formate dehydrogenase coupled assay
T1 sequence (Q9F2F0 whole entry): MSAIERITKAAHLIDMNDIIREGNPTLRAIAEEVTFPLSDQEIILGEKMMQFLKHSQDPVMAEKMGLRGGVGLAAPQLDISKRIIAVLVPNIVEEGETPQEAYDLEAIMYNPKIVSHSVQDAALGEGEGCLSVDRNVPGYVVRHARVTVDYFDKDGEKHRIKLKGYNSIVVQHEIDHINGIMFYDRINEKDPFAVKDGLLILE

[4] = test system: Moraxella catarrhalis; assay: Antibacterial activity against Moraxella catarrhalis 1502 by broth microdilution method; type: functional; how it was run: as §1
[5] = biological target: T2, Peptide deformylase (Staphylococcus aureus, UniProt P68826); assay: Inhibition of Staphylococcus aureus PDF assessed as formate release from fMAS peptide substrate after 20 mins by formate dehydrogenase coupled assay
T2 sequence (P68826 whole entry): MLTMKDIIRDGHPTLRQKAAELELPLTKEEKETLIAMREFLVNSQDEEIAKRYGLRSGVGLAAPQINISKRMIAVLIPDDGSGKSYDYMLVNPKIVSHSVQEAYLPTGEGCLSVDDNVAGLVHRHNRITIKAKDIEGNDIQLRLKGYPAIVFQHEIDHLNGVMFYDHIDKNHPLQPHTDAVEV

[6] = test system: Staphylococcus aureus; assay: Antibacterial activity against Staphylococcus aureus Oxford by broth microdilution method; type: functional; how it was run: as §1
[7] = test system: Enterococcus faecalis; assay: Antibacterial activity against Enterococcus faecalis 7 by broth microdilution method; type: functional; how it was run: as §1
[8] = test system: Haemophilus influenzae; assay: Antibacterial activity against Haemophilus influenzae Q1 by broth microdilution method; type: functional; how it was run: as §1
[9] = Metabolic stability of the compound in human blood assessed as compound remaining at 2000 ng/mL after 2 hrs; type: ADME, tissue-based; details: read-out: Stability
How it was run: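 Samples (n = 3) were spiked into fresh human blood at 2000 ng/mL, incubated at 37 °C for 120 min, and reported as % recovered at 2 h.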

SMILES | MIC [1] [µg/mL] | IC50 [2] [nM] | IC50 [3] [nM] | MIC [4] [µg/mL] | IC50 [5] [nM] | MIC [6] [µg/mL] | MIC [7] [µg/mL] | MIC [8] [µg/mL] | remaining at 2 h, 2000 ng/mL [9] [%]
NCCNC(=O)NC(=O)[C@@H]1CCCN1C(=O)[C@H](CC1CCCC1)CN(O)C=O | 16 (≈ 40.3 µM) | 7 | 0.38 | 2 (≈ 5.03 µM) | 2.3 | 16 (≈ 40.3 µM) | > 64 | > 64 | –
NC(=O)NC(=O)[C@@H]1CCCN1C(=O)[C@H](CC1CCCC1)CN(O)C=O | 2 (≈ 5.64 µM) | 4.8 | 0.91 | ≤ 0.06 | 2.2 | 2 (≈ 5.64 µM) | 4 (≈ 11.3 µM) | 0.125 (≈ 0.353 µM) | –
O=CN(O)C[C@@H](CC1CCCC1)C(=O)N1CCC[C@H]1C(=O)NC(=O)NCCCO | 2 (≈ 4.85 µM) | 6.9 | 0.77 | 0.125 (≈ 0.303 µM) | 3.2 | 4 (≈ 9.7 µM) | 16 (≈ 38.8 µM) | 1 (≈ 2.42 µM) | –
COCC(=O)NC(=O)[C@@H]1CCCN1C(=O)[C@H](CC1CCCC1)CN(O)C=O | 4 (≈ 10.4 µM) | 13 | 1 | ≤ 0.06 | 8 | 4 (≈ 10.4 µM) | 16 (≈ 41.7 µM) | 0.125 (≈ 0.326 µM) | –
CC(C)C(=O)NC(=O)[C@@H]1CCCN1C(=O)[C@H](CC1CCCC1)CN(O)C=O | 2 (≈ 5.24 µM) | 10 | 1.5 | ≤ 0.06 | 5 | 2 (≈ 5.24 µM) | 4 (≈ 10.5 µM) | 0.5 (≈ 1.31 µM) | –
CNC(=O)NC(=O)[C@@H]1CCCN1C(=O)[C@H](CC1CCCC1)CN(O)C=O | 1 (≈ 2.71 µM) | 6.1 | 0.46 | ≤ 0.06 | 2.1 | 0.5 (≈ 1.36 µM) | 4 (≈ 10.9 µM) | 0.25 (≈ 0.679 µM) | –
O=CN(O)C[C@@H](CC1CCCC1)C(=O)N1CCC[C@H]1C(=O)NC(=O)NCCc1cccnc1 | 1 (≈ 2.18 µM) | 4.7 | 0.37 | ≤ 0.06 | 1.4 | 2 (≈ 4.35 µM) | > 64 | 2 (≈ 4.35 µM) | –
COC(=O)NC(=O)[C@@H]1CCCN1C(=O)[C@H](CC1CCCC1)CN(O)C=O | 1 (≈ 2.71 µM) | 13 | 1.9 | ≤ 0.06 | 4.5 | 1 (≈ 2.71 µM) | 4 (≈ 10.8 µM) | 0.125 (≈ 0.338 µM) | –
O=CN(O)C[C@@H](CC1CCCC1)C(=O)N1CCC[C@H]1C(=O)NC(=O)C1CC1 | 1 (≈ 2.64 µM) | 5.5 | 1.2 | ≤ 0.06 | 2.3 | 0.5 (≈ 1.32 µM) | 2 (≈ 5.27 µM) | 0.125 (≈ 0.329 µM) | –

Continued by falling MIC [1], values first:

MIC [1] [µg/mL] | IC50 [2] [nM] | IC50 [3] [nM] | MIC [4] [µg/mL] | IC50 [5] [nM] | MIC [6] [µg/mL] | MIC [7] [µg/mL] | MIC [8] [µg/mL] | remaining at 2 h, 2000 ng/mL [9] [%] | SMILES
1 (≈ 2.52 µM) | 3 | 0.31 | ≤ 0.06 | 1.6 | 1 (≈ 2.52 µM) | 4 (≈ 10.1 µM) | 2 (≈ 5.04 µM) | 99.7 | CC(C)NC(=O)NC(=O)[C@@H]1CCCN1C(=O)[C@H](CC1CCCC1)CN(O)C=O
1 (≈ 2.53 µM) | 7 | 0.8 | ≤ 0.06 | 4 | 1 (≈ 2.53 µM) | 2 (≈ 5.06 µM) | 0.5 (≈ 1.26 µM) | – | CC(C)CC(=O)NC(=O)[C@@H]1CCCN1C(=O)[C@H](CC1CCCC1)CN(O)C=O
1 (≈ 2.17 µM) | 6.1 | 0.41 | ≤ 0.06 | 1.4 | 2 (≈ 4.34 µM) | 8 (≈ 17.4 µM) | 2 (≈ 4.34 µM) | – | O=CN(O)C[C@@H](CC1CCCC1)C(=O)N1CCC[C@H]1C(=O)NC(=O)NCCc1cnccn1
0.25 (≈ 0.529 µM) | 4.1 | 0.19 | ≤ 0.06 | 1 | 0.5 (≈ 1.06 µM) | 2 (≈ 4.23 µM) | 8 (≈ 16.9 µM) | – | O=CN(O)C[C@@H](CC1CCCC1)C(=O)N1CCC[C@H]1C(=O)NC(=O)NCCCc1ccccc1
0.25 (≈ 0.613 µM) | 6.1 | 0.43 | ≤ 0.06 | 2.5 | 0.5 (≈ 1.23 µM) | 1 (≈ 2.45 µM) | 0.25 (≈ 0.613 µM) | – | O=CN(O)C[C@@H](CC1CCCC1)C(=O)N1CCC[C@H]1C(=O)NC(=O)C1CCCC1
0.125 (≈ 0.306 µM) | 1.8 | 0.3 | ≤ 0.06 | 0.9 | 0.125 (≈ 0.306 µM) | 1 (≈ 2.45 µM) | 0.5 (≈ 1.22 µM) | – | O=CN(O)C[C@@H](CC1CCCC1)C(=O)N1CCC[C@H]1C(=O)NC(=O)NC1CCC1

Reference: ChEMBL document CHEMBL2029221, “Acylprolinamides: a new class of peptide deformylase inhibitors with in vivo antibacterial activity” (Bioorg Med Chem Lett, 2012)
